Non-standard residues stand in square brackets, D forms with d. Residues, ends and D or L forms follow the SMILES beside them. *: point of attachment. DTPA = O=C(O)CN(CCN(CC(=O)O)CC(=O)O)CCN(CC(=O)O)CC(=O)*; Orn = NCCC[C@H](N)C(=O)O; 2Furoyl = O=C(c1ccco1)*
What was measured:
PAR2 [1] = molecular target: T1, PAR2 (Homo sapiens, UniProt P55085); type: binding; conditions: 16HBE14o- cells, against 300 nM 2-f-LIGRLO-dtpa
T1 sequence (P55085 26-397): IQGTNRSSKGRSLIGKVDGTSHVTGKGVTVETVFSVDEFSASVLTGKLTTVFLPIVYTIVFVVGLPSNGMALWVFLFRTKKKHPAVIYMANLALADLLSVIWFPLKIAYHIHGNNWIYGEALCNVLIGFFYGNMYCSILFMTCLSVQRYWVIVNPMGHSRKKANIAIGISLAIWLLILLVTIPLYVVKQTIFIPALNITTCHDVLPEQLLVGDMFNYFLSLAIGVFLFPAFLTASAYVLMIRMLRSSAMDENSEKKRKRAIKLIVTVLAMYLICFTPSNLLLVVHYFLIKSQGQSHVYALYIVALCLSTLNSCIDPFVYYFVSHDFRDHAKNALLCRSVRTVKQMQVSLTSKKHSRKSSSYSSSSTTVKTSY
Procedure, shortened: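 Live 16HBE14o- cells grown to confluence (37°C, 5% CO2) on BSA/collagen I/fibronectin-coated 96-well plates. Cells were blocked 75 min in 2% BSA in HEPES-buffered HBSS pH 7.4, then given 45 min at 25°C with 300 nM Eu-DTPA-labelled PAR2 agonist plus competitor at 1 nM–600 µM. Three EDTA/Tween/BSA washes followed, then DELFIA enhancement for 40–45 min. Eu TRF read at ex 340/em 615 nm with 400 µs delay. Apparent IC50 from n ≥ 3 per concentration in ≥2 independent plates.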

[2] = tested on: control vector-transfected (kNRK) rat kidney cells; assay: Ca2+ signaling in control vector-transfected kNRK cells; type: cell-based
Procedure, shortened: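 Kirsten virus-transformed normal rat kidney cells (low PAR2 expression) transfected with control vector were run alongside PAR2-transfected kNRK cells. [Ca2+]i was imaged by digital microscopy as for the bronchial epithelial cells, scoring the percentage of cells responding within the 3 min run. Comparison was to matched control, n ≥ 4.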

PAR2 [3] = molecular target: T1, PAR2; assay: xCELLigence Real Time Cell Analyzer; type: cell-based; conditions: 16HBE14o- cells
PAR2 [4] = molecular target: T1, PAR2; assay: Ca2+ signaling by digital imaging microscopy in 16HBE14o- cells; type: cell-based; conditions: 5 µM
Procedure, shortened: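 Human bronchial epithelial 16HBE14o- cells (high PAR2 expression) imaged by digital microscopy for [Ca2+]i changes in individual cells over a 3 min run after agonist addition. Concentration response 0.5–25 µM. Read-out: time course of [Ca2+]i rise and percentage of cells in the field responding within 3 min. Each concentration had 3–9 experiments.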

PAR2 [5] = molecular target: T1, PAR2; assay: MAPK signaling, immunoblot of pERK/tERK; type: cell-based; conditions: 16HBE14o- cells, 5 min exposure, concentration response 1-10 µM
Procedure, shortened: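 16HBE14o- cells exposed 5 min to test compound at 1–10 µM. ERK1/2 phosphorylation measured by immunoblot as pERK relative to total ERK. Values were compared with matching HBSS control.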

competition for PAR2 binding (in words) (PAR2 [1]) | Compound | percentage of cells with Ca2+ signaling ([2]; 2.5 µM) | percentage of cells with Ca2+ signaling ([2]; 5 µM) | concentration that stimulated a maximum Cell Index (PAR2 [3]; RTCA) [µM] | agonist properties in the RTCA physiological response assay (PAR2 [3]; acute (10 min) and long-term (4 h) time points) | time to initial increase in [Ca2+]i (PAR2 [4]) [s] | concentration inducing a significant increase in pERK/tERK compared with control (PAR2 [5]) [µM] | concentration of peak (maximum) pERK/tERK activation (PAR2 [5]) [µM]
displayed limited binding | 3-indoleacetyl-LIGRL-NH2 [3-ia-LIGRL] | – | – | – | – | – | – | –
– | CC[C@H](C)[C@H](NC(=O)[C@H](CC(C)C)NC(=O)c1ccco1)C(=O)NCC(=O)N[C@@H](CCCNC(=N)N)C(=O)N[C@@H](CC(C)C)C(=O)N[C@@H](CCCNC(=O)CN(CCN(CCN(CC(=O)O)CC(=O)O)CC(=O)O)CC(=O)O)C(N)=O [2-f-LIGRLO-dtpa, 2-furoyl-LIGRLO-(diethylenetriaminepentaacetic acid)-NH2] (2Furoyl-LIGRL[Orn](DTPA)-NH2) | 0.42% ± 0.42 | 2.98% ± 0.09 | 2.5 | full agonist properties | ≤ 30 | 2.5 | 10

Source: publication PMC3556274 (Bioconjugate chemistry, 2012)
